Data on 20 sequences can be found in the EternaBench riboswitch data.

This data set has as its system MS2 coat protein. Kind of data set: apparent Kd, MS2 coat protein; higher = weaker binding; RNA-MaP array. The method, boiled down: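 Designed RNAs were produced on an Illumina sequencing chip by transcription of sequenced DNA templates. Binding to fluorescently labeled MS2 coat protein (1.5 nM to 3 μM) was measured at room temperature with or without input ligand. The apparent Kd is the median of per-cluster binding-curve fits. Designs were excluded when measured on fewer than 10 clusters.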

The mark [1] stands for this setting: designed as: OFF switch for flavin mononucleotide, no ligand.
Setting [2] is: ligand present: flavin mononucleotide, designed as: OFF switch for flavin mononucleotide.
[3] abbreviates: designed as: ON switch for flavin mononucleotide, no ligand.
[4] abbreviates: ligand present: flavin mononucleotide, designed as: ON switch for flavin mononucleotide.

In the case of “UGAGGUAAGGAGAAGGUCCAACGAUGAAUUUAGGAAGGAUAUCCAACAUGAGGAUCACCCAUGUAAGGGUGCCCGAAGUCAGGA”, the “apparent Kd” value came out at 0.133 µM under setting [1] and 0.178 µM under setting [2].

Take “AAACAGAGCAGAGGAUAUAUGAUAUGCCGAACAUGAGGAUCACCCAUGUCUUCGCGUAGCGCCCCAUAGAAGGCUGAUAGCAAC”: the “apparent Kd” value runs as follows: under setting [3], 0.0166 µM; under setting [4], 0.014 µM.

For “UUGCUAACAGUAGGAUAUUCAAAACAGCGUGAGGAAGAAGGACUAGCGACUUCGUGACAUGAGGAUCACCCAUGUGUAAGGCCA”, the “apparent Kd” value by setting is: under setting [3], 0.0125 µM; under setting [4], 0.00989 µM.

With “GAAUGUUGGAAGAAGGCACGCCCUGCAUGGCGGUGAGGAUAUUCCGUACUUGGAGUGGAAACAUGAGGAUCACCCAUGUAAGUA”, the “apparent Kd” value runs as follows: under setting [1], 0.0368 µM; under setting [2], 0.037 µM.

Take “UAGACAAAACAGAAGGAAUGAAGUAGAACAACAAUAGGAUAUGUAUAAAAGUAUACAUGAGGAUCACCCAUGUUACCAACAUGA”: the “apparent Kd” value is, setting by setting: under setting [3], 0.0114 µM; under setting [4], 0.00934 µM.

With “UCAGCACAUGAGGAUCACCCAUGUCGUGAUACCAGCCUGUGCGAAGGCCCUUGGCAGCACAGUCCCGAUUUGCUUAUAUGCACUU”, the “apparent Kd” value is 0.0357 µM (designed as: ON switch for theophylline, no ligand) and 0.0369 µM (ligand present: theophylline, designed as: ON switch for theophylline).

“AGGCGCAACGUAGGAUAUACCGGCAUUGUCCAAGUAGAAGGACGUUGUGAUCGCUAGGUAACAUGAGGAUCACCCAUGUCUUAC”: the “apparent Kd” value under setting [3] stood at 0.00696 µM and the “apparent Kd” value under setting [4] was 0.0058 µM.

As to “CACAUGUCAGGAUAUAGCGAUACAGUUCGACCACUUACUGCCUAGAAGGGACAUGAGGAUCACCCAUGUAAAAG”, the “apparent Kd” value was determined as 0.0261 µM under setting [1] and 0.0612 µM under setting [2].

Turning to “GGGUUAAAGCAGAAGGGUUACGGACAAAAUUAAACAGGAUAUGCCGUAAUACAUGAGGAUCACCCAUGUCAUACGUCAUCAGGG”, the “apparent Kd” value is, setting by setting: under setting [3], 0.0189 µM; under setting [4], 0.016 µM.

Consider “CUGAAGUAAGGAUAUAUAUACCAUAGACCAUUAAAGACAUUAUAGAAGGUACAUGAGGAUCACCCAUGUGGGAA”, for which the “apparent Kd” value came out at 0.0299 µM under setting [1] and 0.0264 µM under setting [2].

Consider “AUUCGCCGAGGAUAUAAGUCGUUUGACAUGAGGAUCACCCAUGUUGUCAGUGGAAAUCGUUUAGAAGGCGGCCUCC”, for which the “apparent Kd” value by setting is: under setting [1], 0.0189 µM; under setting [2], 0.0134 µM.

Turning to “AGCUGGGCUGAGAAGGCGUAUCGCUGUUAAGUGACAUGAGGAUCACCCAUGUAAUUACGAGGCUACGAGGAUAUCAACUAUGGA”, the “apparent Kd” value amounted to 0.0351 µM under setting [3] and 0.0155 µM under setting [4].

Take “AUACGGCGGUAAAAUCAGAGAGUAAAAGAUACCAGCAAUAAUAAAUGCCCUUGGCAGCUUCUGACAUGAGGAUCACCCAUGUAAA”: the “apparent Kd” value is 0.0153 µM (designed as: OFF switch for theophylline, no ligand) and 0.0291 µM (ligand present: theophylline, designed as: OFF switch for theophylline).

For the sequence “GAAUUUCGGAAGAAGGGACUCGAUCAGUUCAGGUCAGGAUAUUCACAUGAGGAUCACCCAUGUCCAUCAGCAUGACGUUUCCAC”, the “apparent Kd” value reads like this: under setting [1], 0.0109 µM; under setting [2], 0.0147 µM.

Regarding “GUGCCAAAAGAGGAUAUAUUGACGAUGAUUCGCAUAGAAGGCUUUACAUGAGGAUCACCCAUGUGGGAGUGAUC”, the “apparent Kd” value came to 0.614 µM under setting [1] and 0.184 µM under setting [2].

On to “AGAGAGUCAGGAUAUAAAUAUAAAGAGAUAAAGCAAACAAUUUAGAAGGGACAUGAGGAUCACCCAUGUGAUAA”, for which the “apparent Kd” value by setting is: under setting [1], 0.0136 µM; under setting [2], 0.0127 µM.

Turning to “ACGAAUGGUUCAACAUGAGGAUCACCCAUGUGAUCUUCCAUUCAGGAUAUGUGUAGUAGAUCUCAACAGAAGGGAAUAAAAUAG”, the “apparent Kd” value runs as follows: under setting [1], 0.0358 µM; under setting [2], 0.0387 µM.

“GUGUCUUGGGAGGAUAUCCACUUCACGUCAUAUGGAGAAGGCCCGACAUGAGGAUCACCCAUGUGGUAACUGGC”: the “apparent Kd” value is 0.0257 µM under setting [1] and 0.0287 µM under setting [2].

“GUGAGACAUGAGGAUCACCCAUGUUAGGAUAUUAAACUGGUUUAGUCUGUGACCGACGUAAGAAGGAACUUGAU”: the “apparent Kd” value under setting [1] stood at 0.0131 µM and the “apparent Kd” value under setting [2] stood at 0.0117 µM.

Take “AGGAGCGGAAUAGGAUAUUGUAGAUAUAUCAAACAAGAAGGAUUAGCUAACAUGAGGAUCACCCAUGUGGGAUCAAACUCACUC”: the “apparent Kd” value under setting [1] is 0.0827 µM and the “apparent Kd” value under setting [2] was 0.127 µM.
